Consider 2 molecules from article PMC8592256 (Nature structural & molecular biology, 2021).

What all share (type): binding
Experiment [1] concerns human katanin AAA domain variability hotspot mutant constructs (L214C, T253N, A419L, T422K etc.). Kind of experiment: DSF, katanin AAA domain variability hotspot mutants. The method in brief: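 Human katanin constructs (AAA domain aa 171–491, or aa 111–491; WT or mutants) were expressed in E. coli Rosetta (DE3) pLysS and purified by MBP-affinity, protease tag cleavage, anion exchange and gel filtration. Protein was 8 μM in 20 mM HEPES.Na, 120 mM NaCl, 5 mM MgCl2, 1 mM TCEP, 10 mM (NH4)2SO4, pH 7.5, with SYPRO Orange. Ligand was ADP 1 mM or compound 50–500 μM, in 5% DMSO final. Tm was taken as the minimum of the first derivative of fluorescence versus temperature.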
(DSF heats the sample and reads unfolding from a dye or from intrinsic fluorescence.)

In experiment [2] the target is T1, HS-VPS4B-WT (Homo sapiens, UniProt O75351).
T1 sequence (O75351 1-444): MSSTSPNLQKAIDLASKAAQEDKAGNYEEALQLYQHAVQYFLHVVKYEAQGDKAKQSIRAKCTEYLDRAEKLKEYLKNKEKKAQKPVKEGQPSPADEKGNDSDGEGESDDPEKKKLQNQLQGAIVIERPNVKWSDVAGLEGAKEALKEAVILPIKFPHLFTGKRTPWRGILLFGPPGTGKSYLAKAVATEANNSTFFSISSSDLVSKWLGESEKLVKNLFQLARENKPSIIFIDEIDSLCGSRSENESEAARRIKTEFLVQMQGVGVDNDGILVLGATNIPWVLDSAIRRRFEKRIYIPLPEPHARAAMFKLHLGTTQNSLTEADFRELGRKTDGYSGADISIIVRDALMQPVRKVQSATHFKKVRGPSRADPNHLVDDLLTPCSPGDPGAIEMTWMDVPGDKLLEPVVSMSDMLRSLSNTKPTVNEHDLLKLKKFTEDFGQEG
Nature of the experiment: DSF, HS-VPS4B-WT. The note with it: ADP 1 mM; WT and Asp-to-Cys mutant to a similar extent. The method in brief: (§1)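 FIGL1 and HS-VPS4B (WT and Asp-to-Cys mutant) were scanned at 8 μM protein, with or without ADP 1 mM, in 20 mM HEPES.Na, 120 mM NaCl, 5 mM MgCl2, 1 mM TCEP, 10 mM (NH4)2SO4, pH 7.5. Buffer contained SYPRO Orange and 5% DMSO final. Melting temperature was taken from the minimum of the first derivative of the fluorescence–temperature curve. ΔTm was relative to the no-ADP control.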

The target in experiment [3] is T2, FIGL1-WT (Homo sapiens, UniProt Q6PIW4).
T2 sequence (Q6PIW4 288-674): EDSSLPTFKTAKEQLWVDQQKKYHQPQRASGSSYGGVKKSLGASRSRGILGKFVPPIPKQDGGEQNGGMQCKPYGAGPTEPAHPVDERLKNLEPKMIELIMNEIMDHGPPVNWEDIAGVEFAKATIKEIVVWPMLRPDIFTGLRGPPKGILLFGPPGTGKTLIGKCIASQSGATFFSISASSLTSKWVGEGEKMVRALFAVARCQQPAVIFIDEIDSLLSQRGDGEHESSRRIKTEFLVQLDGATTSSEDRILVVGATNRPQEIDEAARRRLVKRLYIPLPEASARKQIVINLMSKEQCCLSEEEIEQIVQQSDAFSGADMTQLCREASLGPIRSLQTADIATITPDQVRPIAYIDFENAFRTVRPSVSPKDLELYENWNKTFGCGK
Kind of experiment: DSF, FIGL1-WT. The settings on record: ADP 1 mM; WT and Asp-to-Cys mutant to a similar extent. The procedure, abridged:
as §1

Structures are written as SMILES.

With `Nc1ncnc2c1ncn2[C@@H]1O[C@H](COP(=O)(O)OP(=O)(O)O)[C@@H](O)[C@H]1O` [ADP, adenosine 5’-diphosphate], in experiment [1] (ADP 1 mM, five alleles with mutations at the variability hotspots), the “shift in melting temperature (ΔTm)” value is “+4 to +6 °C”. Also, the “increase in thermal stability on ADP binding” value in experiment [2] is “approximately +5 °C”; in experiment [3], “~+3 °C”.

For the molecule `Nc1nc2c(-c3ccccc3)cccn2n1` [compound 1, 8-phenyl-triazolopyridine-2-amine], the “effect of mutation on compound binding (DSF)” value in experiment [1] (three of the four variability hotspot mutations, compound 500 μM) is “reduced compound binding”.
